Calls of active or inactive are those of the source. The calls are words filed in the database; no cut-off is given here.
Tests used:
[1] = tested on: Solanum tuberosum; experiment: Inhibition of potato 5-LOX assessed as decrease in leukotriene production using arachidonic acid as substrate at 0.1 uM by enzyme immunoassay
Method in brief: (§1)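 Potato 5-LOX assay in buffer with DMSO solvent control. Compounds were tested at final well concentrations of 10^-5 to 10^-8 M in duplicate. Reaction was started with arachidonic acid and the plate shaken 5 min. Chromogen was added to stop the reaction, followed by 30 min incubation and reading at 500 nm. Activity was compared with 100% initial-activity wells.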

[2] = target: T1, Prostaglandin G/H synthase 1 (Ovis aries) (UniProt P05979); experiment: Inhibition of ovine COX-1 assessed as decrease in prostaglandin production using arachidonic acid as substrate at 0.1 uM incubated with enzyme for 10 mins prior to substrate challenge by enzyme immunoassay
T1 sequence (whole entry): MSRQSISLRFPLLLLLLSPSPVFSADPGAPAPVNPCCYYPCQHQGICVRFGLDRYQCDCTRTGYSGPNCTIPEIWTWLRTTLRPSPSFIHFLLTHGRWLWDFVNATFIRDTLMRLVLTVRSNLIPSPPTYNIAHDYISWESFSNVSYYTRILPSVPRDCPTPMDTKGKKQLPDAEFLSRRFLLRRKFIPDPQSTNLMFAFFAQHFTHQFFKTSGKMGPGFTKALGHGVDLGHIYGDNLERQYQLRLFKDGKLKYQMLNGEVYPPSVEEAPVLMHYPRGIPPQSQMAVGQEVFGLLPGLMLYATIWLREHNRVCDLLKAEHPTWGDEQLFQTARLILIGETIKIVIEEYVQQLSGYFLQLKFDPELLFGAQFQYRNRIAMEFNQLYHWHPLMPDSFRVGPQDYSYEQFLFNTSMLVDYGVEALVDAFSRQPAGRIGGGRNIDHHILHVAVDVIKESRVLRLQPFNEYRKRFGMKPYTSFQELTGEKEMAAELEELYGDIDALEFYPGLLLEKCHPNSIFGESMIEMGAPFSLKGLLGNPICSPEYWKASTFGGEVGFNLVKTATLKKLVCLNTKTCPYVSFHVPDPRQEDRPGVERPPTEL
Method in brief: (§2)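 Ovine COX-1 EIA kit run in triplicate. Compounds were at 10^-5 to 10^-8 M. Enzyme and compound were incubated 10 min at 37 °C, then arachidonic acid was added for 2 min. The reaction was stopped with 1 M HCl and reduced with stannous chloride. Prostaglandins were quantified by AChE-tracer competitive EIA (18 h at room temperature, Ellman's reagent, read at 420 nm) against a 100% activity control.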

[3] = target: T2, Prostaglandin G/H synthase 1 (Ovis aries, UniProt P05979); experiment: Inhibition of ovine COX-1 assessed as decrease in prostaglandin production using arachidonic acid as substrate incubated with enzyme for 10 mins prior to substrate challenge by enzyme immunoassay; method in brief: as §2
T2 sequence (P05979 whole entry): T1 sequence (whole entry)

[4] = tested on: Solanum tuberosum; experiment: Inhibition of potato 5-LOX assessed as decrease in leukotriene production using arachidonic acid as substrate at 10 nM by enzyme immunoassay
[5] = target: T1, Prostaglandin G/H synthase 1 (Ovis aries); experiment: Inhibition of ovine COX-1 assessed as decrease in prostaglandin production using arachidonic acid as substrate at 1 uM incubated with enzyme for 10 mins prior to substrate challenge by enzyme immunoassay; method in brief: as §2
[6] = tested on: Solanum tuberosum; experiment: Inhibition of potato 5-LOX assessed as decrease in leukotriene production using arachidonic acid as substrate at 1 uM by enzyme immunoassay
[7] = target: T1, Prostaglandin G/H synthase 1 (Ovis aries); experiment: Inhibition of ovine COX-1 assessed as decrease in prostaglandin production using arachidonic acid as substrate at 10 uM incubated with enzyme for 10 mins prior to substrate challenge by enzyme immunoassay; method in brief: as §2
[8] = Inhibition of potato 5-LOX assessed as decrease in leukotriene production using arachidonic acid as substrate by enzyme immunoassay; set-up: species or system Solanum tuberosum; method in brief: as §1
[9] = target: T3, Prostaglandin G/H synthase 2 (Homo sapiens) (UniProt P35354)
T3 sequence (whole entry): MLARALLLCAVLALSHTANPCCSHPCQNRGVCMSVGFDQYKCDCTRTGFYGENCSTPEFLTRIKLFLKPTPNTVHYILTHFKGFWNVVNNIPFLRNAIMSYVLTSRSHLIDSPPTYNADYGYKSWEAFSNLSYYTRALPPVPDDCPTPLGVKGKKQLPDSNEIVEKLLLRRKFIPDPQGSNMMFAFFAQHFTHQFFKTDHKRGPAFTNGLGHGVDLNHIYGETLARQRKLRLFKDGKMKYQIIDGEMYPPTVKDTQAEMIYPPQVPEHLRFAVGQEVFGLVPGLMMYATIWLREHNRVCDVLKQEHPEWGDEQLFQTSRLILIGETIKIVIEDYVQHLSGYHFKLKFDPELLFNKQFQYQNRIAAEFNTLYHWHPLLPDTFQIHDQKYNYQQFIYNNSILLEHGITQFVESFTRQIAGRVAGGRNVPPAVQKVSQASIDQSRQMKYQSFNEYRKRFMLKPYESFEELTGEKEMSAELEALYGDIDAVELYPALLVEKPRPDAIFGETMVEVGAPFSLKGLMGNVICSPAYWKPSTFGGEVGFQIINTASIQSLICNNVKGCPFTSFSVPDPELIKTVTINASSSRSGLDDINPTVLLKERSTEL

[10] = tested on: Mus musculus; experiment: Analgesic activity in Swiss albino mouse assessed as decrease in capsaicin-induced paw lickings at 10 mg/kg, ip administered 30 mins before capsaicin injection; type: functional, organism-based; set-up: dose 10 mg/kg
Method in brief: (§3)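 Capsaicin […] was injected into the plantar surface of the right hind paw. Swiss albino mice (25–35 g, either sex, groups of 6) were pretreated i.p. 30 min beforehand; saline 0.5 mL was the control. Time spent licking and twitching was recorded over 10 min. Results are mean ± SEM (n = 6), analysed by one-way ANOVA with Tukey's test.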

[11] = target: Prostaglandin G/H synthase 1 (Homo sapiens) (UniProt P23219); experiment: Binding affinity to COX-1 (unknown origin) at 0.35 mM after 30 mins by [13C] NMR spectroscopy; settings: in the assay text read “[1H] NMR” for “[13C] NMR”
Method in brief: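 Compound was 0.35 mM in DMSO-d6, with 12 (0.08 mM) COX-1 or COX-2 added. Samples were incubated at 37 °C and 1H NMR spectra were recorded every 30 min. D2O exchange was used to assign NH signals.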

[12] = tested on: Solanum tuberosum; experiment: Inhibition of potato 5-LOX assessed as decrease in leukotriene production using arachidonic acid as substrate at 10 uM by enzyme immunoassay; method in brief: as §1
[13] = tested on: Mus musculus; experiment: Analgesic activity in Swiss albino mouse assessed as decrease in capsaicin-induced paw lickings at 5 mg/kg, ip administered 30 mins before capsaicin injection; type: functional; settings: route intraperitoneal; method in brief: as §3
[14] = target: Prostaglandin G/H synthase 1 (Homo sapiens) (UniProt P23219)
[15] = tested on: Mus musculus; experiment: Analgesic activity in Swiss albino mouse assessed as decrease in capsaicin-induced paw lickings at 25 mg/kg, ip administered 30 mins before capsaicin injection; type: functional; settings: route intraperitoneal; method in brief: as §3

Prostaglandin G/H synthase 1 (Homo sapiens), sequence (P23219 whole entry): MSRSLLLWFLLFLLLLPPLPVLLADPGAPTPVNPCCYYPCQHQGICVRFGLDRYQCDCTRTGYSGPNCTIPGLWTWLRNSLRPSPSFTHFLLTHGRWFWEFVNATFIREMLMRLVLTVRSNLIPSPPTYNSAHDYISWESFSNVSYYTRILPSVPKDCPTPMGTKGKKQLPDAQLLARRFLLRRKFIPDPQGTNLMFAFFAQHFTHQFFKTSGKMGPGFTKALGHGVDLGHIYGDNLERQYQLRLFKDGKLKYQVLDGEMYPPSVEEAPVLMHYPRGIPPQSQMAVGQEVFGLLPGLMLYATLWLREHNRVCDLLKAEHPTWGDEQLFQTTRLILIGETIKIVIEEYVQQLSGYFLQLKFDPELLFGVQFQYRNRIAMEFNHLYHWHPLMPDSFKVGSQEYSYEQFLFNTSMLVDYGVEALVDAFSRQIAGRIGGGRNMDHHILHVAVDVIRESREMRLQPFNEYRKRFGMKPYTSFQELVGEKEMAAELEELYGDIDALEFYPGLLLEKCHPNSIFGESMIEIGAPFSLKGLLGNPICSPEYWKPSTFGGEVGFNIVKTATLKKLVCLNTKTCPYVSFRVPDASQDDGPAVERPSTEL

Row | SMILES | inhibition [1] [%] | inhibition [2] [%] | IC50 [3] [nM] | inhibition [4] [%] | inhibition [5] [%] | inhibition [6] [%] | inhibition [7] [%] | IC50 [8] [nM] | Ka [9] [×10⁴ /M] | Activity [11] | inhibition [12] [%] | Ka [14] [×10⁴ /M] | inhibition [10] | inhibition in vivo at 5 mg/kg [13] [%] | inhibition in vivo at 25 mg/kg [15] [%]
1 | CC1=NN(c2cccc(Cl)c2)C(=O)/C1=C/c1coc2c([N+](=O)[O-])cc(F)cc2c1=O | 22.4 | 15 | > 10000 | 8.62 | 18 | 46.5 | 27.9 | 7400 | – | – | – | – | – | – | –
2 | CCCCC/C=C\C/C=C\C/C=C\C/C=C\CCCC(=O)O | – | – | – | – | – | – | – | – | 0.18 | – | – | 0.39 | – | – | –
3 | CC(=O)Oc1ccccc1C(=O)O | – | – | – | – | – | – | – | – | 0.22 | – | – | 0.93 | – | – | –
4 | O=C(O)Cc1ccccc1Nc1c(Cl)cccc1Cl [DICLOFENAC] | – | – | – | – | – | – | – | – | – | – | – | – | – | – | 68

The next lines start with results.

Row | inhibition [1] [%] | inhibition [2] [%] | IC50 [3] [nM] | inhibition [4] [%] | inhibition [5] [%] | inhibition [6] [%] | inhibition [7] [%] | IC50 [8] [nM] | Ka [9] [×10⁴ /M] | Activity [11] | inhibition [12] [%] | Ka [14] [×10⁴ /M] | SMILES | inhibition [10] | inhibition in vivo at 5 mg/kg [13] [%] | inhibition in vivo at 25 mg/kg [15] [%]
5 | 44.8 | 47 | 650 | 30.1 | 56 | 81 | 64.6 | 20 | – | – | – | – | CC(C)c1ccc2occ(/C=C3/C(=O)N(c4c(Cl)cccc4Cl)c4ccccc43)c(=O)c2c1 | – | – | –
6 | 22.4 | 35 | 1350 | – | 43 | – | 51.6 | – | 0.75 | Active | 74.1 | 0.29 | O=C1Nc2ccccc2/C1=C/c1coc2ccccc2c1=O | Active | 76 | –
7 | 37 | 44.4 | 630 | 25 | 60 | – | 80.3 | 10000 | – | – | 50 | – | O=C1/C(=C/c2coc3ccc(Br)cc3c2=O)c2ccccc2N1c1c(Cl)cccc1Cl | – | – | –
8 | – | 20 | 6750 | – | 30.4 | 77.6 | 40.5 | – | – | – | – | – | O=C1Nc2ccccc2/C1=C/c1coc2ccc(Br)cc2c1=O | – | – | –
9 | 20 | 63 | 4.7 | – | 75 | 15.5 | 80.3 | – | – | – | 8.62 | – | O=C1/C(=C/c2coc3ccccc3c2=O)c2ccccc2N1c1c(Cl)cccc1Cl | – | – | –

Reference: ChEMBL document CHEMBL3351295, “Rational design, synthesis and evaluation of chromone-indole and chromone-pyrazole based conjugates: identification of a lead for anti-inflammatory drug” (Eur J Med Chem, 2014)
